Shown are actives, neighbours in structure and some others; about 2.3% of the full set was active somewhere.
OXTR potentiator = human OXTR potentiators, primary screen, fluorescence, CHO-OTR cells, Fluo-8 calcium; Oxytocin receptor (Homo sapiens), P30559; Fluo-8 calcium fluorescence, potentiator mode; 0% = oxytocin EC15, 100% = EC100; activation, % at 3 µM; 320,000 tested, 0.061% active;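 active = activation above that plate's cutoff, the mean activation of tested compounds plus 3 SD, cut at about 6.6% in these data, passing the limit was not always enough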
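test system = CHO-OTR cells, human receptor | compound = single-point 3.0 µM | schedule = 6 min compound pre-incubation at room temperature, 100 s kinetic read | signal = Fluo-8 no-wash calcium dye fluorescence, excitation 470-495 nm, emission 515-575 nm | repeats = single well per compound, singlicate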
TAAR1 antag = human TAAR1 antagonists, primary screen, Fluo-8 calcium fluorescence, CHO RD-HGA16 cells; inhibition, % at 3 µM; Trace amine-associated receptor 1 (Homo sapiens), Q96RJ0; AID 624466, 2012; 360,000 tested, 1.5% active; antagonist;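 active = inhibition above a per-plate cutoff, the mean inhibition of test compounds on that plate plus 3 SD, cut at about 49% in these data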
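Assay system: CHO-derived RD-HGA16 cells stably expressing human TAAR1 plus Gα16. Timing: 140 s kinetic read after compound, 140 s after agonist. Technique: kinetic Fluo-8 calcium fluorescence measurement. Measure: % inhibition of agonist calcium response.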
V1R ag counter = agonists of human V1a receptor, primary screen, counter-screen for OXTR agonist project, fluorescence, CHO-V1R cells. Vasopressin V1a receptor (Homo sapiens), P37288. Fluo-8 calcium fluorescence, agonist mode; 0% DMSO, 100% 3 nM vasopressin. activation, % at 3 µM. 320,000 tested, 0.25% active. AID 2797, 2010;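 active = activation above the mean activation of all tested compounds plus 3 SD, per screening run, cut at about 20% in these data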;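 also: signal is peak over basal fluorescence ratio across a 100 second FLIPR read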
Target sequence (P37288 whole entry, looked up): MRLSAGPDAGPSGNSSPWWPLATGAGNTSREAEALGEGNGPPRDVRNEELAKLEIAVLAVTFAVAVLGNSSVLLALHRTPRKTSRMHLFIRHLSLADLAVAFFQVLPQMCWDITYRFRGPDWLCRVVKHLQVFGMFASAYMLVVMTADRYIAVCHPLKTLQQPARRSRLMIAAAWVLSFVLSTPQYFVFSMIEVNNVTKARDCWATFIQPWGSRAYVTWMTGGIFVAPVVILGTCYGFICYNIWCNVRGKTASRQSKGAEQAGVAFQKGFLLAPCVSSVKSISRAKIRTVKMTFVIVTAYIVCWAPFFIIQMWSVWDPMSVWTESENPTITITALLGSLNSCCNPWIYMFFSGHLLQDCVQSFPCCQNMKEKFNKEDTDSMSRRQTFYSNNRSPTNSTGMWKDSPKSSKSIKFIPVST
TAAR1 ag = human TAAR1 agonists, primary screen, Fluo-8 calcium fluorescence, CHO RD-HGA16 cells; Trace amine-associated receptor 1 (Homo sapiens), Q96RJ0; vehicle wells 0%, saturating PEA agonist 100%; activation, % at 3 µM; 360,000 tested, 0.99% active;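 active = activation above the mean activation of all test compounds in the run plus 3 SD, cut at about 38% in these data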
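Assay system: CHO-derived RD-HGA16 cells with stable Gα16 and human TAAR1; timing: 17-24 h seeding, 75 min 37 °C dye, 30 min RT; read-out: % activation from peak over basal fluorescence ratio, DMSO-to-PEA scaled; measured by: kinetic Fluo-8 calcium fluorescence; benchmarks: low control DMSO, high control PEA (EC100); doses: 3 µM single concentration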
OXTR ag = human OXTR agonists, primary screen, fluorescence, CHO-OTR cells, Fluo-8 calcium | Oxytocin receptor (Homo sapiens), P30559 | Fluo-8 calcium fluorescence; normalized: DMSO 0%, oxytocin 100% | activation, % at 3 µM | 320,000 tested, 0.32% active | AID 2435, 2010;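 active = activation above the mean of all tested compounds plus 3 SD, cutoff set per screening run, cut at about 20% in these data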;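 also: peak over basal fluorescence ratio from a 100 s FLIPR kinetic read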
nonsel antag count = nonselective antagonists in TAAR1 counter-screen cells, counter-screen for hTAAR1 antagonist project, cell-based, fluorescence, calcium | shares compounds with TAAR1 antag | counterscreen cell line, antagonist mode | inhibition, % at 3 µM | 2,400 tested, 77% active; in the data active = inhibition above about 22%;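 also: CHO-Ga16 host cells stimulated with ATP at an EC80 level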
TAAR1 antag conf = human TAAR1 antagonists, retest of hits, confirmation, cell-based, fluorescence. shares compounds with TAAR1 antag. TAAR1-expressing cells, fluorescence antagonist read-out. inhibition, % at 3 µM. 2,400 tested, 40% active; in the data active = inhibition above about 49%;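 also: CHO-Ga16 host cells challenged with agonist PEA near its EC80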
Ga16 nonsel ag = calcium activation in Ga16-expressing cells, counter-screen for TAAR1 antagonist project, cell-based, fluorescence | shares compounds with TAAR1 antag | activation, % at 3 µM | 2,400 tested, 18% active | agonist counterscreen; in the data active = activation above about 12%
TAAR1 ag counter = TAAR1 activation by candidate antagonists – cell-based, fluorescence, counter-screen for TAAR1 antagonist project. shares compounds with TAAR1 antag. hTAAR1 cell line, agonist mode. activation, % at 3 µM. 2,400 tested, 2% active; in the data active = activation above about 37%;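 also: CHO cells stably expressing TAAR1 with calcium dye readout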
Large screens that a line does not name were inactive (follow-up assays come after a bar, where shown).

COc1ccc(CCNC(=O)c2cccc([N+](=O)[O-])c2)cc1OC	none
CC(=O)Nc1nnc([N+](=O)[O-])s1	none (no result: OXTR potentiator, V1R ag counter, OXTR ag)
O=C(CSc1nnc(-c2ccc(Br)cc2)o1)Nc1cccc(C(=O)O)c1	none
Cc1ccccc1N1CCN(C(=S)c2ccc(-c3cccc([N+](=O)[O-])c3)o2)CC1	none
CCSc1nnc(NC(=O)C(Cc2ccccc2)n2cccc2)s1 (stereo not given)	none
CC(=O)Nc1nc(-c2ccc3c(c2)CCN3S(C)(=O)=O)cs1	none
CC(C)(C)c1ccc(C(=O)N2CCC2(C)C(=O)NCc2cccc3ccccc23)cc1 (stereo not given)	none (no result: OXTR potentiator, V1R ag counter, OXTR ag)
CCN(CC)S(=O)(=O)c1cccc(C(=O)OCC(=O)c2ccc3c(c2)NC(=O)CO3)c1	TAAR1 antag 71 | nonsel antag count 42 | TAAR1 antag conf 61 | Ga16 nonsel ag 15 | TAAR1 ag counter inactive
Cc1ccc(S(=O)(=O)Cc2ccc(C(=O)N3CCN(c4cc(C)ccc4C)CC3)o2)cc1	none
CCN(C(=O)COC(=O)CSc1ccc(C)c(C)c1)C1CCS(=O)(=O)C1 (stereo not given)	none
Cc1ccccc1NS(=O)(=O)c1ccc(C(=O)N2CCN(c3ccccc3O)CC2)cc1	TAAR1 antag 75 | nonsel antag count 28 | TAAR1 antag conf inactive | Ga16 nonsel ag 12 | TAAR1 ag counter inactive
Cc1ccc(S(=O)(=O)N2C[C@@H]3[C@H]4CC[C@H](C4)[C@@H]3[C@@H](C)[C@H]2c2ccco2)cc1	none (no result: OXTR potentiator, V1R ag counter, OXTR ag)
CC(C)(O)CC[C@@H](O)[C@](C)(O)C1CC[C@@]2(O)C3=CC(=O)[C@@H]4C[C@@H](O)[C@@H](O)C[C@]4(C)C3CC[C@]12C (stereo not given in full)	none
COc1cc(C#Cc2c(-c3cncn3C)n(C)c3ccc(-c4cnc(OC)nc4)cc23)cc(OC)c1	TAAR1 antag 72.6 | nonsel antag count 35.3 | TAAR1 antag conf 52.4 | Ga16 nonsel ag inactive | TAAR1 ag counter inactive
CCCc1cc(C(=O)Nc2ccc(C(=O)c3ccc(C)cc3)cc2)n(C)n1	TAAR1 antag 64.2 | nonsel antag count 29.4 | TAAR1 antag conf 49.4 | Ga16 nonsel ag inactive | TAAR1 ag counter inactive
CCc1ccc(NC(=O)C2CCN(S(=O)(=O)c3ccc4c(c3)NC(=O)C(C)S4)CC2)cc1 (stereo not given)	none
COc1ccc(-c2cc(C(=O)NNC(=O)c3csc(N4CCOCC4)n3)c3ccccc3n2)cc1	TAAR1 antag 61 | nonsel antag count 30 | TAAR1 antag conf inactive | Ga16 nonsel ag inactive | TAAR1 ag counter inactive
CC1CCCN(c2ccc(C(=O)Nc3ccc4c(c3)OCO4)cc2[N+](=O)[O-])C1 (stereo not given)	TAAR1 antag 70 | nonsel antag count 25 | TAAR1 antag conf 73 | Ga16 nonsel ag inactive | TAAR1 ag counter inactive
COC(=O)c1cccc(N2C(=O)C[C@](Sc3ccc(C)cc3)(C(=O)OC)[C@H]2c2ccccc2)c1	TAAR1 antag 82 (no result: OXTR potentiator, V1R ag counter, OXTR ag) | nonsel antag count 32 | TAAR1 antag conf 55 | Ga16 nonsel ag inactive | TAAR1 ag counter inactive
N=C1/C(=C\c2ccc(-c3cccc(Cl)c3)o2)C(=O)N=C2SC=C(c3ccccc3)N12	none
O=C(CSc1nnc(Cc2cccs2)n1C1CCCCC1)N1CCCc2ccccc21	TAAR1 antag 64 | nonsel antag count 36 | TAAR1 antag conf 54 | Ga16 nonsel ag inactive | TAAR1 ag counter inactive
COc1cc(C)c(C(C)C)cc1S(=O)(=O)NC1CC(C)(C)NC(C)(C)C1	none
CCO[C@@H]1OC(C(=O)NCc2ccccc2)=C[C@H](c2coc3ccccc3c2=O)[C@H]1CCCO	TAAR1 antag 50 | nonsel antag count inactive | TAAR1 antag conf inactive | Ga16 nonsel ag inactive | TAAR1 ag counter inactive
